Test [1] has as its target T1, Adrenergic receptor alpha-2 (Rattus norvegicus, UniProt P22086+P19328+P22909).
T1 sequence (P22086 whole entry): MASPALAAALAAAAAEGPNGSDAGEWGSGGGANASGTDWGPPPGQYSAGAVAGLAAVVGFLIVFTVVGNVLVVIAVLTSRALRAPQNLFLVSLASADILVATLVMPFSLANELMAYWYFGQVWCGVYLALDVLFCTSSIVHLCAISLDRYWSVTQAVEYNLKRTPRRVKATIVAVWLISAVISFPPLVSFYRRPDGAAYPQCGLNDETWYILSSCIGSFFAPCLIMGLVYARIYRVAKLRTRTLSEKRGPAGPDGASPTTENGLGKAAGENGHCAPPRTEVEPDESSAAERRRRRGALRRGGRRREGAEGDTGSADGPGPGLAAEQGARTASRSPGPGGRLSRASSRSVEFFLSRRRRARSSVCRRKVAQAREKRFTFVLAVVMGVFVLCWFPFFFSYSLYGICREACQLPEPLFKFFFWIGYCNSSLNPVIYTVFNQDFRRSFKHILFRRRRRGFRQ
T1 sequence (P19328 whole entry): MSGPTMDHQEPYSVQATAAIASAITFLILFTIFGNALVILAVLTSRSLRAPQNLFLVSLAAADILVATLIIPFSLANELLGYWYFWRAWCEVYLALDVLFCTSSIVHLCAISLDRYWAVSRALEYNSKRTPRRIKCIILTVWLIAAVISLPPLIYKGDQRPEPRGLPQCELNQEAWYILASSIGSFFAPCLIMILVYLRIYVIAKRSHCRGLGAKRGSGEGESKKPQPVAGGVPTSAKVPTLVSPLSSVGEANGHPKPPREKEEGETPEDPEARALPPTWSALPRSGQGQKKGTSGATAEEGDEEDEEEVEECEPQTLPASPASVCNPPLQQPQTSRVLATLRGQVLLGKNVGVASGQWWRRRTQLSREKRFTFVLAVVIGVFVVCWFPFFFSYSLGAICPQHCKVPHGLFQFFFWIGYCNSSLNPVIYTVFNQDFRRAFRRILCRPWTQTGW
T1 sequence (P22909 whole entry): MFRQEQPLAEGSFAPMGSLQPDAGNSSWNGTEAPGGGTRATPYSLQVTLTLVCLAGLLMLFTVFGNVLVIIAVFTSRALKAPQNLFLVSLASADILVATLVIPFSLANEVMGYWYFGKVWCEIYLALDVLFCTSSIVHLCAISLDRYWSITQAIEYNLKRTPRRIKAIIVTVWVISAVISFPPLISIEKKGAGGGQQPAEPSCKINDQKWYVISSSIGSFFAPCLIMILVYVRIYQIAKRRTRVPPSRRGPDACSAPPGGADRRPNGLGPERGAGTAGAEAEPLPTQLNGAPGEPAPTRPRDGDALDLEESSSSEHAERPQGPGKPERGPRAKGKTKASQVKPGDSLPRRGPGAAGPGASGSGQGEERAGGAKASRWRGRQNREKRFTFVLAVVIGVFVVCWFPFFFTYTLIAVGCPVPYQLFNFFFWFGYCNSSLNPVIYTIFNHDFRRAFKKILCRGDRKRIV
The test is described as follows: Antagonist activity for Alpha-2 adrenergic receptor against clonidine in rat vas deferences. Type of test: functional.

Test [2] has as its target T2, Adrenergic receptor alpha-1 (Rattus norvegicus, UniProt P15823+P23944+P43140).
T2 sequence (P15823 whole entry): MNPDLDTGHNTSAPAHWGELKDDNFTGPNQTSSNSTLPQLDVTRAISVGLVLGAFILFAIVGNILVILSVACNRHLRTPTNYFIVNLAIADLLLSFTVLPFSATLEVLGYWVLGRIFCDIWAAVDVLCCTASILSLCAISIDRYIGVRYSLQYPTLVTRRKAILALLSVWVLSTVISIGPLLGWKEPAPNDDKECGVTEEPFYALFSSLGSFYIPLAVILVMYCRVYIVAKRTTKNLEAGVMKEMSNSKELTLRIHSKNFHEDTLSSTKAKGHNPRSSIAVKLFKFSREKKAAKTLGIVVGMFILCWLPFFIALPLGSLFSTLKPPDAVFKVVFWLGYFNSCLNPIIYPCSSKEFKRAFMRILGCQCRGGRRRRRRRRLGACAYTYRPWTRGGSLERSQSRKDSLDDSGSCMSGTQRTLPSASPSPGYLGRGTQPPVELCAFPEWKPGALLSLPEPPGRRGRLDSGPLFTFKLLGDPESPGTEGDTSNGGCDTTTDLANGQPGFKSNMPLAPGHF
T2 sequence (P23944 whole entry): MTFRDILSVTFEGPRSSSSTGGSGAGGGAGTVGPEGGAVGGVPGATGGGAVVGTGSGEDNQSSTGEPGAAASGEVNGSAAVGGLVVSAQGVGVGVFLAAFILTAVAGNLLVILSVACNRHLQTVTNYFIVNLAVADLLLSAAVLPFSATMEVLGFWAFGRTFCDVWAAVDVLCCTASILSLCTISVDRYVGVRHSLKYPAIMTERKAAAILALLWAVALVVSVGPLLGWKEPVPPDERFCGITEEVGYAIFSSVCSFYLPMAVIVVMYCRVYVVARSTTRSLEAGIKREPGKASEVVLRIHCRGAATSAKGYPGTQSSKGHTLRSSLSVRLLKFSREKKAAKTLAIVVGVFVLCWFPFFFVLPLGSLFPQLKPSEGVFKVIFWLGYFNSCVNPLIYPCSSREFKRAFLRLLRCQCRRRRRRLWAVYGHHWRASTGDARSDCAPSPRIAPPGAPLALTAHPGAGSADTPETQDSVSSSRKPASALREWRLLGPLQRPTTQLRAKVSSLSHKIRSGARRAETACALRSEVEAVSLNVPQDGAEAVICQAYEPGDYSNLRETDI
T2 sequence (P43140 whole entry): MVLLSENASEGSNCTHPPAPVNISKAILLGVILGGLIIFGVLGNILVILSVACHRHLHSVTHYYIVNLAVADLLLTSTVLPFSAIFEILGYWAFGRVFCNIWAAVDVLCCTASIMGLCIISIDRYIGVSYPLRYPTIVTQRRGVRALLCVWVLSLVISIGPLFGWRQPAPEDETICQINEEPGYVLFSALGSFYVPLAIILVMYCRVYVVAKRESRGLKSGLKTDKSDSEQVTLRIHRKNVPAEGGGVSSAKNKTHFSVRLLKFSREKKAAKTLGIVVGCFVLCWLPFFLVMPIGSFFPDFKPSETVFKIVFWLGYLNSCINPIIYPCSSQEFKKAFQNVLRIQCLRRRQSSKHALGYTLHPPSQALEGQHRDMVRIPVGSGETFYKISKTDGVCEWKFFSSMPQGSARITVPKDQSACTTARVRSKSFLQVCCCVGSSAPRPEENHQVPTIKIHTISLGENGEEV
The test can be described thus: Antagonist activity for Alpha-1 adrenergic receptor against norepinephrine in rat vas deferences. It is filed as functional.

The species entered for the next test is Rattus norvegicus. The test can be described thus: Compound was tested for its effect in reducing the mean blood pressure after 2 min in male wistar rats. It is filed as functional. The gist of the method:
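Male Wistar rats (400–490 g) under equithesin (3 mL/kg, then 0.8 mL/kg ip, with supplements every 90–120 min). Dosing was a single pulse iv injection into the jugular vein of 100 μg/kg in 30 μL, flushed with 100 μL saline, after a vehicle-only control. Carotid mean arterial pressure was followed over time as % decrease, given as mean ± SE, with paired t test.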

In test [3] the target is T1, Adrenergic receptor alpha-2. The test can be described thus: Compound evaluated for antagonist activity to Alpha-2 adrenergic receptor in a competitive assay against clonidine in rat vas deferences. Type of test: functional. In a few lines: (§1)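 Male albino rat (175–200 g) vas deferens in 20 mL Krebs baths containing propranolol 1 μM and cocaine 10 μM, loading tension 0.5–0.8 g. Field stimulation at 0.1 Hz, 3-ms pulses, fixed 10–35 V. After ≥1 h equilibration, a cumulative clonidine curve (twitch inhibition) was run, then 30 min antagonist and a second curve. Time-matched controls were run. pA2 came from Schild plots (slope constrained to −1), three antagonist concentrations ×5, or van Rossum for two concentrations.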

Test [4] shares this target. The test can be described thus: Compound evaluated for antagonist activity to alpha-2 adrenergic receptor in a competitive assay against clonidine in rat vas deferences. Type of test: functional. In a few lines:
as §1

Test [5] concerns the target T2, Adrenergic receptor alpha-1. The test can be described thus: Compound evaluated for antagonist activity to alpha-1 adrenergic receptor in a competitive assay against norepinephrine in rat vas deferences. Type of test: functional. In a few lines: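 Epididymal portion (14 mm) of male albino rat (175–200 g) vas deferens in Krebs with propranolol 1 μM and cocaine 10 μM, tension 0.4 g, equilibrated ≥1 h. Cumulative norepinephrine contraction curves: the first was discarded and the second was the control. A third curve followed 30 min antagonist incubation. Responses were taken as % of control maximum, corrected by untreated time-controls. Dose ratios at EC50 (three concentrations ×5) gave Schild pA2 with slope constrained to −1.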

The target of test [6] is Adrenergic receptor alpha-1 (Rattus norvegicus) (UniProt P15823+P23944+P43140). The test can be described thus: Selectivity ratio is the antilog of the difference between pA2 at alpha-1 and alpha-2 adrenergic receptors. The gist of the method: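 Ratio calculated as the antilog of the difference between the pA2 values from the norepinephrine (α1, epididymal vas deferens) and clonidine (α2, field-stimulated vas deferens) Schild analyses in rat tissue.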

Each structure is given as a SMILES string.

On to `COc1cc2nc(N(C)CCCCCCN(C)C(=O)c3ccco3)nc(N)c2cc1OC`, for which the pA2 – broadly, the negative logarithm of the molar antagonist concentration that doubles the agonist concentration needed for the same response – in test [1] was determined as 6.84; in test [2], 8.93. Further, the Reduction in the test listed under Rattus norvegicus was found to be 57.5%.

For the compound `COc1cc2nc(N(C)CCNC(=O)c3ccco3)nc(N)c2cc1OC`, the values for the pA2 in test [3] and in test [2] were 5.2 and 8.03, respectively.

As to `COc1cc2nc(NCCCCCCN(C)C(=O)c3ccco3)nc(N)c2cc1OC`, the pA2 in test [1] came to 5.76; in test [2] it was 8.17.

For the compound `COc1cc2nc(N(C)CCCCCN(C)C(=O)c3ccco3)nc(N)c2cc1OC`, the pA2 in test [1] came out at 6.68; in test [2], 8.83.

For the compound `COc1cc2nc(NCCCCNC(=O)c3ccco3)nc(N)c2cc1OC`, the pA2 in test [4] amounted to 6.03; in test [5] it was 8.25. Besides, in test [6], the Ratio was determined as 170.

Regarding `COc1cc2nc(N(C)CCCCCCCN(C)C(=O)c3ccco3)nc(N)c2cc1OC`, the pA2 in test [1] is recorded as 6.55; in test [2] it was 8.6.

Consider `COc1cc2nc(NCCCCCNC(=O)c3ccco3)nc(N)c2cc1OC`, for which the pA2 is on record as 5.01 in test [4] and 7.72 in test [5]. For the same compound, in test [6], the Ratio stood at 513.

For the compound `COc1cc2nc(N(C)CCCCCCNC(=O)c3ccco3)nc(N)c2cc1OC`, the pA2 was 5.98 in test [1] and 8.53 in test [2].

For `COc1cc2nc(NCCCCCCNC(=O)c3ccco3)nc(N)c2cc1OC`, the pA2 was 4.51 in test [4] and 7.88 in test [5]. Further, the Ratio in test [6] was determined as 2340.

For the compound `COc1cc2nc(N(C)CCCCN(C)C(=O)c3ccco3)nc(N)c2cc1OC`, the pA2 in test [1] is recorded as 6.5; in test [2] it was 8.15.

As to `COc1cc2nc(NCCCCCCCNC(=O)c3ccco3)nc(N)c2cc1OC`, the pA2 is 5.04 in test [1] and 7.54 in test [2].

For the compound `COc1cc2nc(NCCNC(=O)c3ccco3)nc(N)c2cc1OC`, the pA2 turned out to be 5.37 in test [1] and 8.28 in test [2].

Consider `COc1cc2nc(N(C)CCCN(C)C(=O)c3ccco3)nc(N)c2cc1OC`, for which the pA2 in test [1] was found to be 6.45; in test [2], 7.41.

As for `COc1cc2nc(N(C)CCCCCCCCN(C)C(=O)c3ccco3)nc(N)c2cc1OC`, the figures for the pA2 in test [1] and in test [2] were 6.31 and 8.1, respectively.

As to `COc1cc2nc(N(C)CCN(C)C(=O)c3ccco3)nc(N)c2cc1OC`, the pA2 in test [1] is 5.52; in test [2], 6.7.

Regarding `COc1cc2nc(NCCCCCCCCNC(=O)c3ccco3)nc(N)c2cc1OC`, the figures for the pA2 in test [1] and in test [2] were 4.78 and 7.22, respectively.

Turning to `COc1cc2nc(NCCCNC(=O)c3ccco3)nc(N)c2cc1OC`, the pA2 is 5.99 in test [4] and 8.01 in test [5]. Moreover, the Ratio in test [6] turned out to be 105.

In the test filed under Rattus norvegicus, `COc1cc2nc(N3CCN(C(=O)c4ccco4)CC3)nc(N)c2cc1OC` [PRAZOSIN] registered a Reduction of 38.5%.

The record behind these values is ChEMBL document CHEMBL1124337, “Structure-activity relationships in prazosin-related compounds. Effect of replacing a piperazine ring with an alkanediamine moiety on alpha 1-adrenoreceptor blocking activity” (J Med Chem, 1989).
